Each compound was assayed against T1, Monoamine transporters; serotonin & dopamine (Rattus norvegicus) (UniProt P31652+P23977) (assay: Ratio of reuptake of 5-HT to that of DA).
Type: functional

T1 sequence (P23977 whole entry, looked up): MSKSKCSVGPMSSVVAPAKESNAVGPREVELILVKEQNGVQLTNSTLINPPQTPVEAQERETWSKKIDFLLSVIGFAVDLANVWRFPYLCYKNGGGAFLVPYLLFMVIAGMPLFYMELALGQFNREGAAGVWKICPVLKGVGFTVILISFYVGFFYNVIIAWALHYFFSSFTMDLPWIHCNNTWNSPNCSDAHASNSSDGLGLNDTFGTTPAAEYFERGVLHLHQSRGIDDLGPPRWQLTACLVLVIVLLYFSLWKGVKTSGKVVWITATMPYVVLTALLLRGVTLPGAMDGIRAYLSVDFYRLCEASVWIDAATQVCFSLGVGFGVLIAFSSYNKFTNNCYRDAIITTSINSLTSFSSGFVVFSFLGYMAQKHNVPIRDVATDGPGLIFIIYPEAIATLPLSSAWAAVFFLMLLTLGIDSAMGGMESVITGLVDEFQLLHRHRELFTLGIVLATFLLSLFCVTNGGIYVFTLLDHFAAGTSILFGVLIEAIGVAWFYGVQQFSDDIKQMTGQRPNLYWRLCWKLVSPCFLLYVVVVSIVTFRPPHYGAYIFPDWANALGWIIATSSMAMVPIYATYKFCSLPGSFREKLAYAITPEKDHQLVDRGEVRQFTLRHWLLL
T1 sequence (P31652 whole entry, looked up): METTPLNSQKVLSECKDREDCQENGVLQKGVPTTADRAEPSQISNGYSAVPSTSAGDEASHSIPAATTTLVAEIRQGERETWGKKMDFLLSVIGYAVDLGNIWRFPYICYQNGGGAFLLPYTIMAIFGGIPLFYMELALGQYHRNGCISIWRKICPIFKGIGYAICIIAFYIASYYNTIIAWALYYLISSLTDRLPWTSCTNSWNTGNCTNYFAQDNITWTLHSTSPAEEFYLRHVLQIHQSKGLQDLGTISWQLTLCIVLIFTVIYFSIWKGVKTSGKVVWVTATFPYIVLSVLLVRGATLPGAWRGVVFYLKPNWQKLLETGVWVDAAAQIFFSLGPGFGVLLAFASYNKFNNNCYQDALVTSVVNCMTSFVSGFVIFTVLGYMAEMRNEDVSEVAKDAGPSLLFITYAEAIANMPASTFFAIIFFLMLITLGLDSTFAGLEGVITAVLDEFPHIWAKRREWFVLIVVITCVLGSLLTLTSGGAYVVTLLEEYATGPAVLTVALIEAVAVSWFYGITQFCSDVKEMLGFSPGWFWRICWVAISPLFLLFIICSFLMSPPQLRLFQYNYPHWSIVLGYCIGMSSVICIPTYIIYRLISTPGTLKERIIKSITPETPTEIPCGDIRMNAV

| Structure (SMILES) | Ratio |
| --- | --- |
| Fc1ccc(C(OCCN2CC3CCC(C2)N3C/C=C/c2cccs2)c2ccc(F)cc2)cc1 | 10 |
| c1ccc(CCCN2C3CCC2CN(CCOC(c2ccccc2)c2ccccc2)C3)cc1 | 58 |
| CN1C2CCC1CN(CCOC(c1ccc(F)cc1)c1ccc(F)cc1)CC2 (stereo not given) | 47 |
| CN1C2CCC1CN(CCOC(c1ccc(F)cc1)c1ccc(F)cc1)C2 | 93 |
| Fc1ccc(C(OCCN2CC3CC2CN3CCCc2ccccc2)c2ccc(F)cc2)cc1 (stereo not given) | 1.5 |
| Fc1ccc(C(OCCN2CC3CCC(C2)N3C/C=C/c2cccnc2)c2ccc(F)cc2)cc1 | 40 |
| Fc1ccc(C(OCCN2CC3CCC(C2)N3C/C=C/c2ccco2)c2ccc(F)cc2)cc1 | 13 |
| CN1C2CCC1CN(CCOC(c1ccccc1)c1ccccc1)C2 | 12 |
| c1ccc(CCCN2C3CCC2CN(CCOC(c2ccccc2)c2ccccc2)CC3)cc1 (stereo not given) | 26 |
| c1ccc(CCCN2CC3CC2CN3CCOC(c2ccccc2)c2ccccc2)cc1 (stereo not given) | 5 |
| CN1CC2CC1CN2CCOC(c1ccccc1)c1ccccc1 (stereo not given) | 33 |
| CN1CC2CC1CN2CCOC(c1ccc(F)cc1)c1ccc(F)cc1 (stereo not given) | 17 |
| Fc1ccc(C(OCCN2CC3CCC(C2)N3Cc2cc3ccccc3[nH]2)c2ccc(F)cc2)cc1 | 16 |
| Fc1ccc(C(OCCN2CCC3CCC(C2)N3CCCc2ccccc2)c2ccc(F)cc2)cc1 (stereo not given) | 44 |
| c1ccc(C(OCCN2CCC3CCC(C2)N3)c2ccccc2)cc1 (stereo not given) | 15 |
| CN1C2CCC1CN(CCOC(c1ccccc1)c1ccccc1)CC2 (stereo not given) | 6.6 |

These compounds were tested against T1, Monoamine transporters; serotonin & dopamine (Rattus norvegicus) (assay: Ratio of binding affinity of 5-HT to that of DA).
Type: protein assay

| Structure (SMILES) | Ratio |
| --- | --- |
| Fc1ccc(C(OCCN2CC3CCC(C2)N3C/C=C/c2cccs2)c2ccc(F)cc2)cc1 | 12 |
| c1ccc(CCCN2C3CCC2CN(CCOC(c2ccccc2)c2ccccc2)C3)cc1 | 42 |
| CN1C2CCC1CN(CCOC(c1ccc(F)cc1)c1ccc(F)cc1)CC2 (stereo not given) | 21 |
| CN1C2CCC1CN(CCOC(c1ccc(F)cc1)c1ccc(F)cc1)C2 | 88 |
| Fc1ccc(C(OCCN2CC3CC2CN3CCCc2ccccc2)c2ccc(F)cc2)cc1 (stereo not given) | 1.6 |
| Fc1ccc(C(OCCN2CC3CCC(C2)N3C/C=C/c2cccnc2)c2ccc(F)cc2)cc1 | 33 |
| Fc1ccc(C(OCCN2CC3CCC(C2)N3C/C=C/c2ccco2)c2ccc(F)cc2)cc1 | 27 |
| CN1C2CCC1CN(CCOC(c1ccccc1)c1ccccc1)C2 | 58 |
| c1ccc(CCCN2C3CCC2CN(CCOC(c2ccccc2)c2ccccc2)CC3)cc1 (stereo not given) | 41 |
| c1ccc(CCCN2CC3CC2CN3CCOC(c2ccccc2)c2ccccc2)cc1 (stereo not given) | 3 |
| CN1CC2CC1CN2CCOC(c1ccccc1)c1ccccc1 (stereo not given) | 29 |
| CN1CC2CC1CN2CCOC(c1ccc(F)cc1)c1ccc(F)cc1 (stereo not given) | 14 |
| Fc1ccc(C(OCCN2CC3CCC(C2)N3Cc2cc3ccccc3[nH]2)c2ccc(F)cc2)cc1 | 74 |
| Fc1ccc(C(OCCN2CCC3CCC(C2)N3CCCc2ccccc2)c2ccc(F)cc2)cc1 (stereo not given) | 6.5 |
| c1ccc(C(OCCN2CCC3CCC(C2)N3)c2ccccc2)cc1 (stereo not given) | 14 |
| CN1C2CCC1CN(CCOC(c1ccccc1)c1ccccc1)CC2 (stereo not given) | 56 |

The compounds below were run against T2, Sodium-dependent dopamine transporter (Rattus norvegicus, UniProt P23977) (assay: Binding affinity for rat Dopamine transporter.).
T2 sequence (P23977 whole entry): as the sequence (P23977 whole entry, looked up) above
Procedure, shortened: (§1)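 Drugs and blockers prepared in 55.2 mM sodium phosphate buffer, pH 7.4, with 1 mg/mL BSA. Radioligand prepared in the same buffer with chymostatin, leupeptin, EDTA and EGTA. Triplicate incubations ran 18-24 h at 4 °C (equilibrium) in 1 mL, then were filtered over GF/B filters presoaked in 2% polyethylenimine.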

| Structure (SMILES) | IC50 [nM] |
| --- | --- |
| Fc1ccc(C(OCCN2CC3CCC(C2)N3C/C=C/c2cccs2)c2ccc(F)cc2)cc1 | 4 |
| c1ccc(CCCN2C3CCC2CN(CCOC(c2ccccc2)c2ccccc2)C3)cc1 | 18 |
| CN1C2CCC1CN(CCOC(c1ccc(F)cc1)c1ccc(F)cc1)CC2 (stereo not given) | 89 |
| CN1C2CCC1CN(CCOC(c1ccc(F)cc1)c1ccc(F)cc1)C2 | 8 |
| Fc1ccc(C(OCCN2CC3CC2CN3CCCc2ccccc2)c2ccc(F)cc2)cc1 (stereo not given) | 127 |
| Fc1ccc(C(OCCN2CC3CCC(C2)N3C/C=C/c2cccnc2)c2ccc(F)cc2)cc1 | 12 |
| Fc1ccc(C(OCCN2CC3CCC(C2)N3C/C=C/c2ccco2)c2ccc(F)cc2)cc1 | 5.5 |
| CN1C2CCC1CN(CCOC(c1ccccc1)c1ccccc1)C2 | 111 |
| c1ccc(CCCN2C3CCC2CN(CCOC(c2ccccc2)c2ccccc2)CC3)cc1 (stereo not given) | 32 |
| c1ccc(CCCN2CC3CC2CN3CCOC(c2ccccc2)c2ccccc2)cc1 (stereo not given) | 223 |
| Fc1ccc(C(OCCN2CC3CCC(C2)N3CCCc2ccccc2)c2ccc(F)cc2)cc1 | 8.2 |
| CN1CC2CC1CN2CCOC(c1ccccc1)c1ccccc1 (stereo not given) | 1170 |
| CN1CC2CC1CN2CCOC(c1ccc(F)cc1)c1ccc(F)cc1 (stereo not given) | 121 |
| Fc1ccc(C(OCCN2CC3CCC(C2)N3Cc2cc3ccccc3[nH]2)c2ccc(F)cc2)cc1 | 1.4 |
| Fc1ccc(C(OCCN2CCC3CCC(C2)N3CCCc2ccccc2)c2ccc(F)cc2)cc1 (stereo not given) | 130 |
| c1ccc(C(OCCN2CCC3CCC(C2)N3)c2ccccc2)cc1 (stereo not given) | 431 |
| CN1C2CCC1CN(CCOC(c1ccccc1)c1ccccc1)CC2 (stereo not given) | 307 |

The compounds below were run against T2, Sodium-dependent dopamine transporter (assay: Inhibition of [3H]DA reuptake in rat caudate homogenate.).
Type: functional, tissue-based

| Structure (SMILES) | IC50 [nM] |
| --- | --- |
| Fc1ccc(C(OCCN2CC3CCC(C2)N3C/C=C/c2cccs2)c2ccc(F)cc2)cc1 | 28 |
| c1ccc(CCCN2C3CCC2CN(CCOC(c2ccccc2)c2ccccc2)C3)cc1 | 24 |
| CN1C2CCC1CN(CCOC(c1ccc(F)cc1)c1ccc(F)cc1)CC2 (stereo not given) | 36 |
| CN1C2CCC1CN(CCOC(c1ccc(F)cc1)c1ccc(F)cc1)C2 | 9.6 |
| Fc1ccc(C(OCCN2CC3CC2CN3CCCc2ccccc2)c2ccc(F)cc2)cc1 (stereo not given) | 113 |
| Fc1ccc(C(OCCN2CC3CCC(C2)N3C/C=C/c2cccnc2)c2ccc(F)cc2)cc1 | 24 |
| Fc1ccc(C(OCCN2CC3CCC(C2)N3C/C=C/c2ccco2)c2ccc(F)cc2)cc1 | 24 |
| CN1C2CCC1CN(CCOC(c1ccccc1)c1ccccc1)C2 | 1140 |
| c1ccc(CCCN2C3CCC2CN(CCOC(c2ccccc2)c2ccccc2)CC3)cc1 (stereo not given) | 87 |
| c1ccc(CCCN2CC3CC2CN3CCOC(c2ccccc2)c2ccccc2)cc1 (stereo not given) | 198 |
| Fc1ccc(C(OCCN2CC3CCC(C2)N3CCCc2ccccc2)c2ccc(F)cc2)cc1 | 219 |
| CN1CC2CC1CN2CCOC(c1ccccc1)c1ccccc1 (stereo not given) | 830 |
| CN1CC2CC1CN2CCOC(c1ccc(F)cc1)c1ccc(F)cc1 (stereo not given) | 125 |
| Fc1ccc(C(OCCN2CC3CCC(C2)N3Cc2cc3ccccc3[nH]2)c2ccc(F)cc2)cc1 | 40 |
| Fc1ccc(C(OCCN2CCC3CCC(C2)N3CCCc2ccccc2)c2ccc(F)cc2)cc1 (stereo not given) | 47 |
| c1ccc(C(OCCN2CCC3CCC(C2)N3)c2ccccc2)cc1 (stereo not given) | 260 |
| CN1C2CCC1CN(CCOC(c1ccccc1)c1ccccc1)CC2 (stereo not given) | 928 |

Each compound was assayed against T3, Sodium-dependent serotonin transporter (Rattus norvegicus, UniProt P31652) (assay: Inhibition of [3H]5-HT reuptake in whole rat brain (minus cerebellum) homogenate.).
T3 sequence (P31652 whole entry): as the sequence (P31652 whole entry, looked up) above
Type: functional, tissue-based

| Structure (SMILES) | IC50 [nM] |
| --- | --- |
| Fc1ccc(C(OCCN2CC3CCC(C2)N3C/C=C/c2cccs2)c2ccc(F)cc2)cc1 | 268 |
| c1ccc(CCCN2C3CCC2CN(CCOC(c2ccccc2)c2ccccc2)C3)cc1 | 1390 |
| CN1C2CCC1CN(CCOC(c1ccc(F)cc1)c1ccc(F)cc1)CC2 (stereo not given) | 1670 |
| CN1C2CCC1CN(CCOC(c1ccc(F)cc1)c1ccc(F)cc1)C2 | 898 |
| Fc1ccc(C(OCCN2CC3CC2CN3CCCc2ccccc2)c2ccc(F)cc2)cc1 (stereo not given) | 173 |
| Fc1ccc(C(OCCN2CC3CCC(C2)N3C/C=C/c2cccnc2)c2ccc(F)cc2)cc1 | 968 |
| Fc1ccc(C(OCCN2CC3CCC(C2)N3C/C=C/c2ccco2)c2ccc(F)cc2)cc1 | 299 |
| CN1C2CCC1CN(CCOC(c1ccccc1)c1ccccc1)C2 | 13700 |
| c1ccc(CCCN2C3CCC2CN(CCOC(c2ccccc2)c2ccccc2)CC3)cc1 (stereo not given) | 2300 |
| c1ccc(CCCN2CC3CC2CN3CCOC(c2ccccc2)c2ccccc2)cc1 (stereo not given) | 912 |
| Fc1ccc(C(OCCN2CC3CCC(C2)N3CCCc2ccccc2)c2ccc(F)cc2)cc1 | 506 |
| CN1CC2CC1CN2CCOC(c1ccccc1)c1ccccc1 (stereo not given) | 28000 |
| CN1CC2CC1CN2CCOC(c1ccc(F)cc1)c1ccc(F)cc1 (stereo not given) | 2150 |
| Fc1ccc(C(OCCN2CC3CCC(C2)N3Cc2cc3ccccc3[nH]2)c2ccc(F)cc2)cc1 | 645 |
| Fc1ccc(C(OCCN2CCC3CCC(C2)N3CCCc2ccccc2)c2ccc(F)cc2)cc1 (stereo not given) | 2080 |
| c1ccc(C(OCCN2CCC3CCC(C2)N3)c2ccccc2)cc1 (stereo not given) | 3960 |
| CN1C2CCC1CN(CCOC(c1ccccc1)c1ccccc1)CC2 (stereo not given) | 6150 |

The compounds below were run against T3, Sodium-dependent serotonin transporter (assay: Binding affinity for rat 5-hydroxytryptamine transporter.).
Procedure, shortened: as §1

| Structure (SMILES) | IC50 [nM] |
| --- | --- |
| Fc1ccc(C(OCCN2CC3CCC(C2)N3C/C=C/c2cccs2)c2ccc(F)cc2)cc1 | 46 |
| c1ccc(CCCN2C3CCC2CN(CCOC(c2ccccc2)c2ccccc2)C3)cc1 | 740 |
| CN1C2CCC1CN(CCOC(c1ccc(F)cc1)c1ccc(F)cc1)CC2 (stereo not given) | 1900 |
| CN1C2CCC1CN(CCOC(c1ccc(F)cc1)c1ccc(F)cc1)C2 | 705 |
| Fc1ccc(C(OCCN2CC3CC2CN3CCCc2ccccc2)c2ccc(F)cc2)cc1 (stereo not given) | 203 |
| Fc1ccc(C(OCCN2CC3CCC(C2)N3C/C=C/c2cccnc2)c2ccc(F)cc2)cc1 | 395 |
| Fc1ccc(C(OCCN2CC3CCC(C2)N3C/C=C/c2ccco2)c2ccc(F)cc2)cc1 | 146 |
| CN1C2CCC1CN(CCOC(c1ccccc1)c1ccccc1)C2 | 6400 |
| c1ccc(CCCN2C3CCC2CN(CCOC(c2ccccc2)c2ccccc2)CC3)cc1 (stereo not given) | 1320 |
| c1ccc(CCCN2CC3CC2CN3CCOC(c2ccccc2)c2ccccc2)cc1 (stereo not given) | 720 |
| Fc1ccc(C(OCCN2CC3CCC(C2)N3CCCc2ccccc2)c2ccc(F)cc2)cc1 | 77 |
| CN1CC2CC1CN2CCOC(c1ccccc1)c1ccccc1 (stereo not given) | 33000 |
| CN1CC2CC1CN2CCOC(c1ccc(F)cc1)c1ccc(F)cc1 (stereo not given) | 1700 |
| Fc1ccc(C(OCCN2CC3CCC(C2)N3Cc2cc3ccccc3[nH]2)c2ccc(F)cc2)cc1 | 104 |
| Fc1ccc(C(OCCN2CCC3CCC(C2)N3CCCc2ccccc2)c2ccc(F)cc2)cc1 (stereo not given) | 843 |
| c1ccc(C(OCCN2CCC3CCC(C2)N3)c2ccccc2)cc1 (stereo not given) | 6060 |
| CN1C2CCC1CN(CCOC(c1ccccc1)c1ccccc1)CC2 (stereo not given) | 17000 |

Source: ChEMBL document CHEMBL1133553, “Synthesis and transporter binding properties of bridged piperazine analogues of 1-[2-[bis(4-fluorophenyl)methoxy]ethyl]-4-(3-phenylpropyl)piperazine (GBR 12909)” (J Med Chem, 2000)
